# Experimental data reported in publication PMC9055277 (RSC Advances, 2020).
# Legend:
# FS-DNA bound to EtBr = experiment: Fluorescence quenching of EtBr–FS-DNA system; assay type: binding, fish; details: EtBr–FS-DNA (DNA : EtBr 10 : 1), ligand 0–70 μM, Stern–Volmer equation
# Summary of the method: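 FS-DNA stock in Tris–HCl pH 7.4, kept at 4 °C for up to 72 h, with purity checked by A260/A280 > 1.8. EtBr stock (3.0 × 10⁻³ mol L⁻¹, ethanol) was made fresh. DNA and EtBr were premixed 15 min at 25 °C. Ligand was diluted from water stock in Tris–HCl, added, and incubated 15 min. Slits were 5/10 nm. KSV is the slope of I₀/I vs [Q].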
# fish sperm DNA (FS-DNA) = experiment: UV-Vis absorption titration of ligands with FS-DNA; assay type: binding; details: on addition of FS-DNA; band 335 nm (1S3), 345 nm (2S3)
# Summary of the method: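 FS-DNA stock was in Tris–HCl pH 7.4 (A260/A280 > 1.8). Test compound (10 μM, diluted from water stock in Tris–HCl) was titrated with FS-DNA (0–20 μM). Tubes were shaken and incubated 15 min, then scanned 200–800 nm in triplicate. The spectrum of DNA alone was subtracted. Kb came from the Benesi–Hildebrand plot of [DNA]/(εa − εf) vs [DNA] as slope/intercept.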
# [1] = test system: Salmonella typhimurium TA100; experiment: Salmonella/microsome test; assay type: cell-based
# [2] = test system: Salmonella typhimurium TA98; experiment: Salmonella/microsome test; assay type: cell-based
# [3] = TA100, absence of metabolic activation system (−S9)
# [4] = TA100, presence of metabolic activation system (+S9)
# [5] = TA98, absence of metabolic activation system (−S9)
# [6] = TA98, presence of metabolic activation system (+S9), 2S3: at 0.40, 0.20 and 0.10 mg per plate
# [7] = −S9, control set of the 2S3 experiment (concentration cell empty)
Structure (SMILES),quenching constant KSV (FS-DNA bound to EtBr) [M⁻¹],Hypochromism (fish sperm DNA (FS-DNA)) [%],revertant colonies TA100 +S9 ([1]; 0.02 mg per plate),revertant colonies TA100 −S9 ([1]; 0.02 mg per plate),revertant colonies TA100 +S9 ([1]; 0.05 mg per plate) [a2b3],revertant colonies TA100 −S9 ([1]; 0.05 mg per plate) [a3b3],revertant colonies TA100 +S9 ([1]; 0.10 mg per plate),revertant colonies TA100 −S9 ([1]; 0.10 mg per plate),revertant colonies TA100 +S9 ([1]; 0.20 mg per plate),revertant colonies TA100 −S9 ([1]; 0.20 mg per plate) [a2b3],revertant colonies TA100 +S9 ([1]; 0.40 mg per plate) [a3b3],revertant colonies TA100 −S9 ([1]; 0.40 mg per plate),"effect on number of revertant colonies (mutagenicity), in words [1, 3]","effect on number of revertant colonies (mutagenicity), in words [1, 4]",revertant colonies TA98 +S9 ([2]; 0.02 mg per plate),revertant colonies TA98 −S9 ([2]; 0.02 mg per plate),revertant colonies TA98 +S9 ([2]; 0.05 mg per plate),revertant colonies TA98 −S9 ([2]; 0.05 mg per plate) [b3],revertant colonies TA98 +S9 ([2]; 0.10 mg per plate),revertant colonies TA98 −S9 ([2]; 0.10 mg per plate),further results
"NC(=O)COc1cc(OCC(N)=O)c2c(=O)c(OCC(N)=O)c(-c3ccc(OCC(N)=O)c(OCC(N)=O)c3)oc2c1 [1S3, 2,2′,2′′-((2-(3,4-bis(2-amino-2-oxoethoxy)phenyl)-4-oxo-4H-chromene-3,5,7-triyl)tris(oxy))triacetamide]",18300,22.54,47.00 ± 7.16 a3b3,112.40 ± 3.28 a3b3,48.80 ± 12.85,94.00 ± 8.43,62.00 ± 4.95 a3b3,85.00 ± 7.17 a3b3,47.00 ± 6.73 a3b3,80.20 ± 10.65,82.20 ± 5.37,88.80 ± 14.07 a2b3,did not cause any detectable increase,did not cause any detectable increase,9.00 ± 0.44 a3b3,12.00 ± 1.41 a1b3,7.80 ± 1.11 a2b3,14.40 ± 2.20,14.00 ± 2.60 b3,12.20 ± 0.66 a2b3,"revertant colonies TA98 +S9 ([2]; 0.20 mg per plate): 11.20 ± 2.97 b3; revertant colonies TA98 −S9 ([2]; 0.20 mg per plate): 13.20 ± 1.01 a1b3; revertant colonies TA98 +S9 ([2]; 0.40 mg per plate): 7.20 ± 1.68 a1b3; revertant colonies TA98 −S9 ([2]; 0.40 mg per plate): 11.60 ± 1.63 a1b3; effect on number of revertant colonies (mutagenicity), in words [2, 5]: did not cause any detectable increase; effect on number of revertant colonies (mutagenicity), in words [2, 6]: did not cause any detectable increase"
"NC(=O)COc1ccc(-c2cc(=O)c3c(OCC(N)=O)cc(OCC(N)=O)cc3o2)cc1 [2S3, 2,2′-((2-(4-(2-Amino-2-oxoethoxy)phenyl)-4-oxo-4H-chromene-5,7-diyl)bis(oxy))diacetamide]",19600,20.91,187.40 ± 18.93 a1b3,182.40 ± 9.15 a2b3,190.80 ± 11.16,195.40 ± 6.96,196.60 ± 15.75 a2b3,185.60 ± 7.20 a2b3,183.60 ± 9.35 a2b3,200.00 ± 8.44,210.40 ± 2.31,171.40 ± 8.55 a1b3,significantly increased,significantly increased,15.60 ± 2.52 b3,17.00 ± 1.00 b3,18.40 ± 1.74 b3,17.40 ± 1.12,25.40 ± 1.83 a2b3,20.00 ± 2.25 b3,"revertant colonies TA98 +S9 ([2]; 0.20 mg per plate): 22.00 ± 1.37 a2b3; revertant colonies TA98 −S9 ([2]; 0.20 mg per plate): 16.60 ± 1.80 b3; revertant colonies TA98 +S9 ([2]; 0.40 mg per plate): 24.60 ± 2.11 a2b3; revertant colonies TA98 −S9 ([2]; 0.40 mg per plate): 19.20 ± 2.08 b3; effect on number of revertant colonies (mutagenicity), in words [2, 5]: did not cause an increase; effect on number of revertant colonies (mutagenicity), in words [2, 6]: statistically significant increase"
"Nc1ccc([N+](=O)[O-])cc1N [NPD, 4-nitro-o-phenylenediamine, reference compound]",–,–,–,–,–,–,–,–,–,–,–,–,–,–,–,–,–,–,–,–,"revertant colonies TA98 −S9, positive control ([2]; 200 μg mL^−1, −S9, control set of the 1S3 experiment): 4260 ± 291.75; revertant colonies TA98 −S9, positive control [2, 7]: 3808.40 ± 221.78"
"[N-]=[N+]=[N-].[Na+] [SA, sodium azide, reference compound]",–,–,–,–,–,–,–,–,–,–,–,–,–,–,–,–,–,–,–,–,"revertant colonies TA100 −S9, positive control ([1]; 1 μg mL^−1, −S9, control set of the 1S3 experiment): 1497.2 ± 230.28; revertant colonies TA100 −S9, positive control [1, 7]: 1506.40 ± 114.82"
